In publication PMC4924508 (Theranostics, 2016):
Square brackets hold non-standard residues; d marks the D form. Peptide text beside a SMILES is read from it. * marks the point of attachment. Biotin = O=C1N[C@H]2[C@H](CS[C@H]2CCCCC(=O)*)N1

How the values were obtained:
[1] = Serum stability study in normal mouse serum, MALDI-TOF MS; format: in vitro ADME; conditions: 37 °C, result in words
[2] = tested on: CT-26 colon carcinoma tumors / M2-like TAMs; assay: In vivo biodistribution study in CT-26 tumor model; design: species or system mouse; conditions: 20 min after injection, n = 5, result in words
Procedure, shortened: (§1)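 Female BALB/c mice (6 week-old) received CT-26 cells in the right flank or 4T1 cells in the mammary fat pad, and were used 2 weeks later (tumor diameter ≤1.5 cm). Sulfo-Cy5-labeled test compound (2.24 nmol, PBS/10% DMSO) or PBS was injected retro-orbitally. After 20 min, mice were PBS-perfused. Tumors were enzymatically dissociated, Fc-blocked, stained for CD11b/Ly-6G/F4/80, PFA-fixed and run on flow cytometry. Subsets were compared by one-way ANOVA/Tukey.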

[3] = tested on: 4T1 breast carcinoma tumors / M2-like TAMs; assay: In vivo biodistribution study in 4T1 tumor model; design: species or system mouse; conditions: 20 min after injection, n = 3, result in words
Procedure, shortened: as §1

| Compound | protection against endolytic cleavage at the W10/W11 site in serum [1] | also measured |
| --- | --- | --- |
| CC(=O)N[C@@H](Cc1ccc(O)cc1)C(=O)N[C@@H](CCC(=O)O)C(=O)N[C@@H](CCC(N)=O)C(=O)N[C@@H](CC(=O)O)C(=O)N1CCC[C@H]1C(=O)N[C@@H](Cc1c[nH]c2ccccc12)C(=O)NCC(=O)N[C@H](C(=O)N[C@@H](CCCNC(=N)N)C(=O)N[C@@H](Cc1ccc(O)cc1)C(=O)N[C@@H](Cc1c[nH]c2ccccc12)C(=O)N[C@@H](Cc1ccc(O)cc1)C(=O)NCC(=O)NCC(=O)NCC(=O)N[C@@H](CO)C(=O)N[C@H](CCCCN)C(=O)N[C@H](CCCCN)C(=O)N[C@H](CCCCN)C(=O)N[C@@H](CCCCNC(=O)CCCC[C@@H]1SC[C@@H]2NC(=O)N[C@@H]21)C(N)=O)C(C)C [AcM2pep(RY)Biotin] (Ac-YEQDPWGVRYWYGGGS[dK][dK][dK]K(Biotin)-NH2) | did not improve serum stability at the W10/W11 site | – |
| CC(=O)N[C@@H](Cc1ccc(O)cc1)C(=O)N[C@@H](CCC(=O)O)C(=O)N[C@@H](CCC(N)=O)C(=O)N[C@@H](CC(=O)O)C(=O)N1CCC[C@H]1C(=O)N[C@@H](Cc1c[nH]c2ccccc12)C(=O)NCC(=O)N[C@H](C(=O)N[C@@H](CCCCN)C(=O)N[C@@H](Cc1c[nH]c2ccccc12)C(=O)N[C@@H](Cc1c[nH]c2ccccc12)C(=O)N[C@@H](Cc1ccc(O)cc1)C(=O)NCC(=O)NCC(=O)NCC(=O)N[C@@H](CO)C(=O)N[C@@H](CCCCN)C(=O)N[C@@H](CCCCN)C(=O)N[C@@H](CCCCN)C(=O)N[C@@H](CCCCNC(=O)CCCC[C@@H]1SC[C@@H]2NC(=O)N[C@@H]21)C(N)=O)C(C)C [AcM2pepBiotin] (Ac-YEQDPWGVKWWYGGGSKKKK(Biotin)-NH2) | – | overall serum stability [1]: did not improve the overall serum stability; resistance to N-terminal (exolytic) degradation in serum [1]: resistant to N-terminal degradation |
| CC(=O)N[C@@H](Cc1ccc(O)cc1)C(=O)N[C@@H](CCC(=O)O)C(=O)N[C@@H](CCC(N)=O)C(=O)N[C@@H](CC(=O)O)C(=O)N1CCC[C@H]1C(=O)N[C@@H](Cc1c[nH]c2ccccc12)C(=O)NCC(=O)N[C@H](C(=O)N[C@@H](CCCNC(=N)N)C(=O)N[C@@H](Cc1c[nH]c2ccccc12)C(=O)N[C@@H](Cc1c[nH]c2ccccc12)C(=O)N[C@@H](Cc1ccc(O)cc1)C(=O)NCC(=O)NCC(=O)NCC(=O)N[C@@H](CO)C(=O)N[C@@H](CCCCN)C(=O)N[C@@H](CCCCN)C(=O)N[C@@H](CCCCN)C(=O)N[C@@H](CCCCNC(=O)CCCC[C@@H]1SC[C@@H]2NC(=O)N[C@@H]21)C(N)=O)C(C)C [K9R] (Ac-YEQDPWGVRWWYGGGSKKKK(Biotin)-NH2) | did not confer protection at the W10/W11 site | – |
| CC(=O)N[C@@H](Cc1ccc(O)cc1)C(=O)N[C@@H](CCC(=O)O)C(=O)N[C@@H](CCC(N)=O)C(=O)N[C@@H](CC(=O)O)C(=O)N1CCC[C@H]1C(=O)N[C@@H](Cc1c[nH]c2ccccc12)C(=O)NCC(=O)N[C@H](C(=O)N[C@@H](CCCCN)C(=O)N1CCC[C@H]1C(=O)N[C@@H](Cc1c[nH]c2ccccc12)C(=O)N[C@@H](Cc1ccc(O)cc1)C(=O)NCC(=O)NCC(=O)NCC(=O)N[C@@H](CO)C(=O)N[C@H](CCCCN)C(=O)N[C@H](CCCCN)C(=O)N[C@H](CCCCN)C(=O)N[C@@H](CCCCNC(=O)CCCC[C@@H]1SC[C@@H]2NC(=O)N[C@@H]21)C(N)=O)C(C)C [W10P] (Ac-YEQDPWGVKPWYGGGS[dK][dK][dK]K(Biotin)-NH2) | did not confer protection at the W10/W11 site | – |
| CC(=O)N[C@@H](Cc1ccc(O)cc1)C(=O)N[C@@H](CCC(=O)O)C(=O)N[C@@H](CCC(N)=O)C(=O)N[C@@H](CC(=O)O)C(=O)N1CCC[C@H]1C(=O)N[C@@H](Cc1c[nH]c2ccccc12)C(=O)NCC(=O)N[C@H](C(=O)N[C@@H](CCCCN)C(=O)N[C@@H](Cc1ccc(O)cc1)C(=O)N[C@@H](Cc1c[nH]c2ccccc12)C(=O)N[C@@H](Cc1ccc(O)cc1)C(=O)NCC(=O)NCC(=O)NCC(=O)N[C@@H](CO)C(=O)N[C@H](CCCCN)C(=O)N[C@H](CCCCN)C(=O)N[C@H](CCCCN)C(=O)N[C@@H](CCCCNC(=O)CCCC[C@@H]1SC[C@@H]2NC(=O)N[C@@H]21)C(N)=O)C(C)C [W10Y] (Ac-YEQDPWGVKYWYGGGS[dK][dK][dK]K(Biotin)-NH2) | did not confer protection at the W10/W11 site | – |
| CC(=O)N[C@@H](Cc1ccc(O)cc1)C(=O)N[C@@H](CCC(=O)O)C(=O)N[C@@H](CCC(N)=O)C(=O)N[C@@H](CC(=O)O)C(=O)N1CCC[C@H]1C(=O)N[C@@H](Cc1c[nH]c2ccccc12)C(=O)NCC(=O)N[C@H](C(=O)N[C@@H](CCCCN)C(=O)N[C@H](Cc1c[nH]c2ccccc12)C(=O)N[C@@H](Cc1c[nH]c2ccccc12)C(=O)N[C@@H](Cc1ccc(O)cc1)C(=O)NCC(=O)NCC(=O)NCC(=O)N[C@@H](CO)C(=O)N[C@@H](CCCCN)C(=O)N[C@@H](CCCCN)C(=O)N[C@@H](CCCCN)C(=O)N[C@@H](CCCCNC(=O)CCCC[C@@H]1SC[C@@H]2NC(=O)N[C@@H]21)C(N)=O)C(C)C [W10w] (Ac-YEQDPWGVK[dW]WYGGGSKKKK(Biotin)-NH2) | effective protection against endolytic cleavage at the W10/W11 site | – |
| CC(=O)N[C@@H](Cc1ccc(O)cc1)C(=O)N[C@@H](CCC(=O)O)C(=O)N[C@@H](CCC(N)=O)C(=O)N[C@@H](CC(=O)O)C(=O)N1CCC[C@H]1C(=O)N[C@@H](Cc1c[nH]c2ccccc12)C(=O)NCC(=O)N[C@H](C(=O)N[C@@H](CCCNC(=N)N)C(=O)N[C@@H](Cc1ccc(O)cc1)C(=O)N[C@@H](Cc1c[nH]c2ccccc12)C(=O)N[C@H](Cc1ccc(O)cc1)C(=O)NCC(=O)NCC(=O)NCC(=O)N[C@@H](CO)C(=O)N[C@H](CCCCN)C(=O)N[C@H](CCCCN)C(=O)N[C@H](CCCCN)C(=O)N[C@@H](CCCCNC(=O)CCCC[C@@H]1SC[C@@H]2NC(=O)N[C@@H]21)C(N)=O)C(C)C [Y12y] (Ac-YEQDPWGVRYW[dY]GGGS[dK][dK][dK]K(Biotin)-NH2) | did not improve serum stability at the W10/W11 site | – |
| CGYEQDPWGVRYWYGCkkk(k(N3)-sulfoCy5) (disulfide) [Cyclic M2pep(RY)-sulfoCy5] | – | intratumoral selectivity to M2-like TAMs over M1-like TAMs and CD11b- cells [2]: selectivity to M2-like TAMs over M1-like TAMs and non-TAM CD11b^- cells was observed; intratumoral uptake in M2-like TAMs (flow cytometry) [2]: significantly higher uptake in M2-like TAMs compared to M2pep-sulfoCy5; intratumoral accumulation in M2-like TAMs (flow cytometry) [3]: accumulated preferentially in M2-like TAMs |
| YEQDPWGVKWWYGGGSKKK(k(N3)-sulfoCy5) [M2pep-sulfoCy5] | – | intratumoral selectivity to M2-like TAMs over M1-like TAMs and CD11b- cells [2]: selectivity to M2-like TAMs over M1-like TAMs and non-TAM CD11b^- cells was observed |
